Laboratory results: article PMC9624299 (ACS chemical biology, 2022)

Legend:
[1] = test system: T98G cells; assay: Cell viability assay; assay type: cell-based, human; conditions: for cytotoxicity (in words) / IC50: T98G
Outline: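 T98G cells were cultured in EMEM/10% FBS/1% pen-strep at 37 °C, 5% CO2, seeded and allowed to adhere. Where indicated, cells were pretreated 3 h with the MGMT inhibitor O6BG. Test compound was then added in DMSO (1% final). After 7 days, viability was read by Alamar Blue, with raptinal 20 μM as dead control; n ≥ 3, SEM.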

[2] = test system: U87 cells; assay: Cell viability assay; assay type: cell-based, human; conditions: 7 days; for cytotoxicity (in words): U87; for IC50: U87, no MGMT expression, MGMT(−)/MMR(+), Alamar Blue
Outline: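 Cells were cultured in EMEM with 10% FBS and 1% pen-strep (37 °C, 5% CO2), seeded and allowed to adhere 3 h. Test compound was added in DMSO (1% final). After 7 days of incubation, viability was read by Alamar Blue, with raptinal 20 μM as dead control. IC50 taken from dose–response curves; n ≥ 3, SEM.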

[3] = BBB permeability; assay type: in vivo, CD-1 IGS mice; conditions: mice, 25 mg/kg IV, 15 min
Outline: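 CD-1 IGS mice received 25 mg/kg by lateral tail vein in 5% DMSO, 10% Tween-20 and 85% SBE-βCD (30% w/v in water), and were killed at 15 min. Blood was taken, then mice were saline-perfused. Serum was acidified with 8.5% H3PO4. Brains were acidified (0.3% H3PO4), frozen, homogenised and centrifuged. Levels were measured by LC–MS/MS and used for brain:serum ratio; ≥3 mice/cohort.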

[4] = test system: GBM cell lines; assay: Cell viability assay; assay type: cell-based; conditions: 7 days
Outline: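 Panel lines were seeded and allowed to adhere 3 h, then dosed with test compound in DMSO (1% final) and incubated at 37 °C, 5% CO2 for 7 days. Viability was read by Alamar Blue, with raptinal 20 μM as dead control. IC50 values are from n ≥ 3, SEM.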

[5] = Hydrolytic stability studies; assay type: physicochemical; conditions: for hydrolytic stability, percentage of prodrug remaining after 2 h: HPLC
Outline: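 Compound (100 μM) was incubated in PBS at 37 °C, pH 7.4 (also pH 7 and 8). Aliquots taken at set time points were analysed by HPLC. Peak areas were compared with t0 to give percent prodrug remaining, including at 2 h.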

[6] = test system: GBM; conditions: intracranial murine model of GBM; cited from earlier work
[7] = test system: linearized pBR322 DNA; assay: DNA cross-linking/alkylation assay; assay type: biochemical; conditions: linearized pBR322 DNA 150 ng, 37 °C, Tris pH 8.5, 15 h, agarose gel
Outline: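 pBR322 was linearised with EcoRI, purified and taken up in 10 mM Tris-Cl pH 8.5. DNA (150 ng) was incubated with test compound (DMSO, 5% v/v) at 37 °C for 15 h. Cisplatin and MMS served as positive controls. Samples were denatured 15 min at 4 °C in NaOH-containing sucrose/bromophenol blue buffer (no NaOH for non-denatured controls). Gels were run on 1% neutral agarose with ethidium bromide in TBE, 124 V, 1 h.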

[8] = test system: A172 cells; assay: Quantitation of O6-guanine DNA adducts in cells; assay type: cell-based; conditions: A172, MGMT-negative; LC–MS/MS
[9] = test system: GL261 cells; assay: Quantitation of O6-guanine DNA adducts in cells; assay type: cell-based, mouse; conditions: 100, 300 or 500 μM, 8 h, LC–MS/MS
Outline: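 GL261 cells were plated at 1 × 10^6 per well and exposed to test compound at 100, 300 or 500 μM (1% DMSO) for 8 h. Genomic DNA was extracted, then precipitated with sodium acetate and ethanol. DNA (10 μg) was hydrolysed to deoxynucleosides (37 °C, 6 h). O6-alkyl-dG was quantified by LC–MS/MS against a synthetic standard; n ≥ 3.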

[10] = test system: HCT116 cells; assay: Cell viability assay, HCT116; assay type: cell-based
Outline: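 HCT116 cells were grown in RPMI with 10% FBS and 1% pen-strep (37 °C, 5% CO2), seeded and allowed to adhere. Cells were tested with or without O6BG pretreatment. Test compound was added in DMSO (1% final) after 3 h. After 7 days, viability was read by Alamar Blue, with raptinal 20 μM as dead control.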

[11] = test system: Salmonella typhimurium TA100 strain; assay: Ames test, TA100; assay type: cell-based; conditions: 30 μM, 5 days, no S9 activation, wells per 96
Outline: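 TA100 S. typhimurium was grown overnight, then dispensed into 96-well plates (microplate Ames format) with test compound, growth medium and colorimetric indicator, without S9 activation. Plates were incubated 5 days, and the number of wells per plate showing revertant growth was scored by colour change.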

[12] = cited from earlier work
[13] = test system: GL261 cells; assay: Cell viability assay, GL261; assay type: cell-based; conditions: Mus musculus, GL261, 168 h
Outline: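 Cells were grown in DMEM with 10% FBS and 1% pen-strep at 37 °C, 5% CO2, seeded and allowed to adhere. After 3 h, test compound was added in DMSO (1% final). Cells were incubated 7 days, and viability was assessed by Alamar Blue, with raptinal 20 μM as dead control.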

[14] = test system: RKO cells; assay: Cell viability assay, RKO colon cancer; assay type: cell-based
[15] = aqueous solution, PBS, pH 7.4, 37 °C; cited from earlier work
[16] = Assessment of hematological toxicity; assay type: in vivo, CD-1 IGS mice; conditions: mice, single 125 mg/kg IV dose, 7 days
[17] = test system: D54 cells; assay: Quantitation of O6-guanine DNA adducts in cells; assay type: cell-based; conditions: D54, MGMT-negative; LC–MS/MS
[18] = test system: glioblastoma; conditions: GBM patients, TMZ added to RT; cited from earlier work
[19] = test system: GL261 MGMT+ cells; assay: Cell viability assay, GL261 MGMT+; assay type: cell-based, mouse
[20] = test system: U118MG cells; assay: Cell viability assay, U118MG; assay type: cell-based; conditions: MGMT-expressing
[21] = test system: Escherichia coli WP2 uvrA pKM101 strain; assay: Ames test, WP2 uvrA pKM101; assay type: cell-based; conditions: 30 μM
Outline: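 E. coli WP2 uvrA pKM101 tester strain was run in the 96-well microplate version of the Ames test following the kit maker's instructions. Test compound was added at the indicated concentrations.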

[22] = same schedule (once-per-day over five days); cited from earlier work
[23] = test system: D341 Med cells; assay: Cell viability assay, D341 Med medulloblastoma; assay type: cell-based; conditions: Homo sapiens, 168 h
Outline: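 D341 Med medulloblastoma cells were grown in EMEM with 20% FBS and 1% pen-strep (37 °C, 5% CO2). Cells were seeded and compound was added in DMSO (1% final) after 3 h. Incubation lasted 7 days, and viability was read by Alamar Blue, with raptinal 20 μM as dead control.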

[24] = high MGMT expression, MGMT(+)/MMR(+), 7 days, Alamar Blue

Structure (SMILES): NC(=O)c1ncn2c(=O)n(CCCl)nnc12 [MTZ, mitozolomide]
- cytotoxicity (in words) ([1]; 7 days): robust cytotoxicity
- cytotoxicity (in words) [2]: robust cytotoxicity

Structure (SMILES): C#CCn1nnc2c(C(N)=O)ncn2c1=O [Compound 10]
- brain:serum ratio [3]: 0.06 ± 0.01 ng/g:ng/mL
- IC50 ([4]; all cell lines of the expanded GBM panel): < 100 µM
- half-life ([5]; PBS pH 7.4, 37 °C): ~ 30 min
- hydrolytic stability, percentage of prodrug remaining after 2 h ([5]; PBS pH 7.4, 37 °C): 8%
- IC50 [1, 24]: 77 µM
- efficacy in an intracranial efficacy model (in words) [6]: limited efficacy
- IC50 [2]: 29 µM

Structure (SMILES): COS(C)(=O)=O [MMS, methylmethanesulfonate]
- DNA alkylation (in words) [7]: cause DNA streaking

Structure (SMILES): CC#CCn1nnc2c(C(N)=O)ncn2c1=O [Compound 19]
- IC50 [1, 24]: 110 µM
- DNA alkylation (in words) [7]: Trace DNA alkylation
- DNA interstrand cross-linking (in words) [7]: definitively absent
- IC50 [2]: 37 µM

Structure (SMILES): C=CC=O [acrolein]
- DNA alkylation (in words) [7]: no evidence of alkylation
- DNA interstrand cross-linking (in words) [7]: interstrand cross-linking

Structure (SMILES): N.N.[Cl][Pt][Cl] [cisplatin]
- DNA interstrand cross-linking (in words) [7]: prevent the full denaturation of double-stranded DNA

Structure (SMILES): NC(=O)c1ncn2c(=O)[nH]nnc12 [Compound 1]
- cytotoxicity (in words) ([1]; 7 days): unable to induce cell death
- cytotoxicity (in words) [2]: unable to induce cell death

Structure (SMILES): CCn1nnc2c(C(N)=O)ncn2c1=O [Compound 2]
- cytotoxicity (in words) ([1]; 7 days): much less active than TMZ
- IC50 [2]: 470 µM
- cytotoxicity (in words) [2]: much less active than TMZ

Structure (SMILES): CC(C)(C)n1nnc2c(C(N)=O)ncn2c1=O [Compound 5]
- cytotoxicity (in words) ([1]; 7 days): inactive
- cytotoxicity (in words) [2]: inactive

Structure (SMILES): CC(C)n1nnc2c(C(N)=O)ncn2c1=O [Compound 4]
- cytotoxicity (in words) ([1]; 7 days): inactive
- cytotoxicity (in words) [2]: inactive

Structure (SMILES): Cn1nnc2c(C(N)=O)ncn2c1=O [TMZ, temozolomide]
- O6-dG alkylation adducts [8]: dose-dependent increase in methyl adducts
- O6-alkyl-2′-deoxyguanosine adducts (O6-Me-dG for TMZ, O6-Prop-dG for CPZ) [9]: dose-dependent increase
- effect of MGMT inhibitor pretreatment on cytotoxicity ([10]; HCT116 pretreated with O6BG): negligible potentiation
- IC50 ([10]; Homo sapiens, HCT-116, 168 h): > 800 µM
- revertant (mutated) colonies [11]: 35/96
- half-life in vivo (t1/2) ([12]; human patients, human pharmacokinetics): 1.5 to 2 h
- cerebral spinal fluid concentration as percentage of plasma concentration ([12]; humans, average): about 20%
- IC50 [13]: 120 µM
- IC50 ([14]; Homo sapiens): > 1000 µM
- effect of MGMT inhibitor pretreatment on cell death ([14]; MGMT-expressing, MGMT inhibitor): cell death potentiation
- half-life in vitro [15]: 1.5 to 2 h
- white blood cell, lymphocyte and neutrophil counts (in words) [16]: depletions in white blood cells, lymphocytes, and neutrophils
- O6-dG alkylation adducts [17]: dose-dependent increase in methyl adducts
- difference in IC50 values between MGMT-negative and positive cell lines ([4]; expanded GBM panel): > 6 fold
- overall patient survival [18]: 15 months
- survival benefit vs RT alone [18]: ≤ 8 month
- hydrolytic stability, percentage of prodrug remaining after 2 h ([5]; PBS pH 7.4, 37 °C): 40%
- half-life at 100 μM ([5]; PBS, pH 7.4): ~1.5 h
- IC50 ([1]; Homo sapiens, 168 h): > 550 µM
- loss of activity in T98G relative to U87 ([1]; IC50 T98G vs U87): > 10 fold
- effect of MGMT inhibitor pretreatment on cell death ([1]; T98G pretreated (3 h) with O6BG vs non-pretreated): dramatic potentiation of cell death
- effect of MGMT inhibitor pretreatment on cell death ([19]; GL261 MGMT+ pre-treated with lomeguatrib): potentiation of cell death
- IC50 ([19]; Mus musculus, GL261, 168 h): > 1000 µM
- effect of MGMT inhibitor pretreatment on cell death [20]: cell death potentiation
- mutagenicity (in words) [21]: highly mutagenic
- revertant colonies ([21]; wells per 96): 95/96
- reported MTD [22]: ~ 66 mg/kg
- DNA alkylation (in words) [7]: cause DNA streaking
- IC50 [23]: 460 µM

Structure (SMILES): CC(C)(C)Cn1nnc2c(C(N)=O)ncn2c1=O [Compound 6]
- cytotoxicity (in words) ([1]; 7 days): inactive
- cytotoxicity (in words) [2]: inactive
